{"data": "Assay results gathered from unrelated publications", "target": "Procathepsin L (CTSL, Homo sapiens, UniProt P07711)", "read-out": "enzyme activity", "action": "inhibitor", "note": "Lines come from different studies, so protocols differ. pIC50, pKi: −log10 of the molar value."}
{"Compound": "COC(=O)c1c(C)[nH]c(C(=O)COn2nnc3ccc(S(=O)(=O)N(C)C)cc32)c1C", "assay": "FRET", "quantity": "pIC50", "result": "< 4.00"}
{"Compound": "CC(C)C[C@H](NC(=O)[C@H]1O[C@@H]1C(=O)O)C(=O)NCCCCN=C(N)N", "quantity": "pIC50", "result": 7.48}
{"Compound": "COc1cccc2[nH]c(C(=O)N[C@@H](CC(C)C)C(=O)N[C@@H](C[C@@H]3CCNC3=O)C(=O)CO)cc12", "quantity": "pIC50", "result": 6.84}
{"Compound": "CC[C@H]1NC(=O)[C@@H]2CSC(=N2)[C@@H](Cc2ccccc2)N(C)C(=O)[C@@H]2CCCN2C(=O)[C@H](C(C)C)N(C)C(=O)[C@H](Cc2ccccc2)OC(=O)[C@H](C)[C@@H](C)NC(=O)[C@@H]([C@@H](C)O)NC(=O)[C@@H](CC(C)C)N(C)C(=O)[C@@H]2CSC1=N2", "quantity": "pIC50", "result": 4.85}
{"Compound": "CC[C@H](NC(=O)OCc1ccccc1)C(=O)N[C@H](C(=O)N[C@@H](CC(C)C)C(=O)N(C)N(C#N)CCC(N)=O)C(C)(C)C", "quantity": "pKi", "result": 7.65}
{"Compound": "CC(C)(C)OC(=O)Nc1cccn([C@@H](CC2CC2)C(=O)N[C@@H](C[C@@H]2CCNC2=O)C(=O)C(=O)NCc2ccccc2)c1=O", "quantity": "pIC50", "result": 6.54}
{"Compound": "O=C(Cn1nnc2ccccc21)Nc1ccccc1N1CCc2sccc2C1", "assay": "FRET", "quantity": "pIC50", "result": 5.00}
{"Compound": "COc1cc(Nc2ncc(F)c(Nc3ccc4c(n3)NC(=O)C(C)(C)O4)n2)cc(OC)c1OC", "quantity": "pIC50", "result": 5.20}
{"Compound": "CN(C(=O)[C@H](Cc1ccccc1)NC(=O)[C@@H](NC(=O)OCc1ccccc1)C(C)(C)C)N(C#N)CCC(N)=O", "quantity": "pKi", "result": 7.28}
